IC50 and Activity data for twelve molecules are collected here from ChEMBL document CHEMBL1145453, “Abietane diterpenes from Salvia miltiorrhiza inhibit the activation of hypoxia-inducible factor-1” (J Nat Prod, 2007).

Experiment [1] addresses T1, Hypoxia inducible factors; HIF-1-alpha, HIF-2-alpha (Homo sapiens, UniProt Q16665+Q99814). Put plainly: Inhibition of HIF1 activation in human AGS cells assessed as inhibition of hypoxia-induced luciferase expression after 16 hrs by reporter assay. It counts as cell-based. In outline: (§1)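 Cells transiently cotransfected with pGL3-HRE-luciferase (six HRE copies from human VEGF gene) plus pRL-CMV, plated at 5 × 10^4 cells/well, grown 48 h, then exposed to varied compound concentrations (up to 20 µM) for 16 h at 1% O2/94% N2/5% CO2, 37 °C. Dual-luciferase read-out, firefly normalized to Renilla; IC50 from mean ± SD of three experiments; 17-DMAG positive control.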

Experiment [2] deals with T1, Hypoxia inducible factors; HIF-1-alpha, HIF-2-alpha. The experiment in a line: Inhibition of HIF1 activation in human Hep3B cells assessed as inhibition of hypoxia-induced luciferase expression after 16 hrs by reporter assay. It counts as cell-based. The note with it: hep 3b2. In outline: as §1
On the technique in general: Reporter assays use an easily measured gene product as a stand-in for the process of interest.

For experiment [3], the system named is AGS. Put plainly: Viability of human AGS cells under normoxic conditions after 24 hrs by MTT assay. It counts as functional, cell-based. In outline:
(§2)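 Cells seeded 5 × 10^4/well, settled 3 h at 37 °C, then exposed to a concentration range of compound under normoxia or hypoxia (1% O2) for 24 h. MTT (10 µL of 5 mg/mL stock) added for 4 h, formazan dissolved in DMSO, absorbance at 570 nm; LD50 derived, mean ± SD of three experiments.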
(In general: Formazan colour is commonly taken as a measure of viable cells.)

The test system of experiment [4] is AGS. The experiment in a line: Viability of human AGS cells under hypoxic conditions after 24 hrs by MTT assay. It counts as functional, cell-based. In outline: as §2
Experiment [5] can be described thus: Viability of human Hep3B cells under normoxic conditions after 24 hrs by MTT assay. It counts as functional, cell-based, Hep 3B2. In outline: as §2
Experiment [6] in a line: Viability of human Hep3B cells under hypoxic conditions after 24 hrs by MTT assay. It counts as functional, cell-based, Hep 3B2. The procedure, abridged: as §2
For experiment [7], the system named is Hep 3B2. The experiment in a line: Inhibition of hypoxia-induced HIF1alpha accumulation in Hep3B cells. It counts as functional, cell-based. The note with it: Homo sapiens. In outline:
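Hep3B cells plated at 1.5 × 10^5 cells per cm2, grown overnight at 37 °C, exposed to a range of concentrations for 1 h, then held 12 h hypoxic (1% O2, 94% N2, 5% CO2, 37 °C). HIF-1α was measured in total lysates (50 µg) by Western blot after 6% SDS-PAGE with rabbit anti-HIF-1α, with ECL detection. TOPO I served as loading control.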

The nature of experiment [8]: Suppression of hypoxia-induced VEGF mRNA expression in Hep3B cells after 1 hr by RT-PCR. It counts as functional, cell-based. The note with it: Homo sapiens; Hep 3B2; in the assay text read “after 16 hr” for “after 1 hr”. In outline: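 Hep3B cells pretreated 1 h with graded compound concentrations, then held 16 h under hypoxia (1% O2, 94% N2, 5% CO2, 37 °C). Total RNA isolated and VEGF transcript detected by RT-PCR, product identity confirmed by sequencing.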

In experiment [9] the test system is Hep 3B2. The experiment in a line: Inhibition of hypoxia-induced secreted VEGF levels in Hep3B cells after 16 hr by ELISA. To be noted: Homo sapiens. On the technique in general: An ELISA detects its analyte on a solid surface through an enzyme-linked reagent.

A value given as a limit tells only on which side of the number the result lay.

For `Cc1coc2c1C(=O)C(=O)c1c-2ccc2c1CCCC2(C)C` [TANSHINONE IIA], the half-inhibitory concentration (IC50) (as a rule, the midpoint of a concentration-inhibition curve) in experiment [1] is 7.53 µM; in experiment [2], 6.18 µM; in [3], 10 µM; in experiment [4] it was 6.8 µM; in [5], more than 50 µM; in experiment [6] it was more than 50 µM.
For `CO[C@H]1/C=C\C=C(/C)C(=O)NC2=CC(=O)C(NCCN(C)C)=C(C[C@@H](C)C[C@H](OC)[C@H](O)[C@@H](C)/C=C(\C)[C@@H]1OC(N)=O)C2=O` [ALVESPIMYCIN], the IC50 in [1] was 0.036 µM; in experiment [2], 0.061 µM; in experiment [5], more than 50 µM.
In the case of `Cc1cccc2c3c(ccc12)C(=O)C(=O)C1=C3OC[C@H]1C` [DIHYDROISOTANSHINONE II], the IC50 in experiment [1] is more than 20 µM; in experiment [2], more than 20 µM; in [3] it was more than 50 µM; in experiment [5], more than 50 µM.
Take `C[C@H]1COC2=C1C(=O)C(=O)c1c2ccc2c1CCCC2(C)C` [CRYPTOTANSHINONE]: the IC50 in experiment [1] is 1.58 µM; in experiment [2], 1.36 µM; in experiment [3], 13.5 µM; in experiment [4], 10.2 µM; in experiment [5], more than 30 µM; in [6] it was more than 30 µM.
As to `Cc1coc2c1C(=O)C(=O)c1c-2ccc2c(C)cccc12` [TANSHINONE I], the 50% inhibitory concentration (IC50) is 12.5 µM in [1], 8.51 µM in experiment [2], more than 50 µM in [3] and more than 50 µM in experiment [5].
Consider `CC(C)C1=CC(=O)c2c(ccc3c2CCCC3(C)C)C1=O` [SIBIRIQUINONE B], for which the IC50 in [1] was 3.36 µM; in [2], 3.18 µM; in [3], more than 50 µM; in experiment [4] it was more than 50 µM; in [5], more than 50 µM; in experiment [6] it was more than 50 µM.
For the molecule `C[C@H](CO)C1=C(O)C(=O)c2c(ccc3c2CCCC3(C)C)C1=O` [NEOCRYPTOTANSHINONE], the IC50 is 12.7 µM in [1], more than 20 µM in experiment [2], more than 50 µM in [3] and more than 50 µM in experiment [5].
Turning to `CC(C)C1=CC(=O)c2c(ccc3c2C=CCC3(C)C)C1=O` [SIBIRIQUINONE A], the half-inhibitory concentration (IC50) is 0.34 µM in experiment [1]; 0.28 µM in experiment [2]; 35.7 µM in experiment [3]; 21.2 µM in experiment [4]; more than 50 µM in [5]; more than 50 µM in [6]. The IC50 in experiment [7] came to 0.4 µM; in experiment [9], 3.5 µM. In experiment [8], the Activity result is “Dose-dependent effect”.
`Cc1cccc2c3c(ccc12)C(=O)C(C(C)C)=CC3=O` [12-DEOXYTANSHINQUINONE B]: the concentration for half-maximal inhibition (IC50) in experiment [1] was 15.1 µM; in experiment [2], 10.6 µM; in experiment [3] it was 21.6 µM; in [5], more than 50 µM.
The matching figures for `COC(=O)[C@@]1(C)CCCc2c1ccc1c2C(=O)C(=O)c2c(C)coc2-1` [METHYL TANSHINONATE]: 7.48 µM, 7.34 µM, more than 50 µM and more than 50 µM.
On to `Cc1cccc2c3c(ccc12)C1=C(C(=O)C3=O)[C@@H](C)CO1` [DIHYDROTANSHINONE I], for which the IC50 in experiment [1] is 2.05 µM; in [2], 2.29 µM; in experiment [3] it was more than 50 µM; in experiment [4], 47.7 µM; in experiment [5], more than 50 µM; in experiment [6], more than 50 µM. In experiment [7], this molecule yielded a half-maximal inhibitory concentration (IC50) of 3.2 µM.
For the molecule `Cc1cccc2c3c(ccc12)C(=O)C(C(C)CO)=C(O)C3=O` (stereo unspecified) [DANSHENXINKUN A], the IC50 is more than 20 µM in [1], more than 20 µM in experiment [2], more than 50 µM in [3] and more than 50 µM in experiment [5].
